A selection: hits, their analogues and other compounds. The true share with any hit is near 3.5%.
PGC1a acetyl inh: PGC1a acetylation modulation, inhibitor mode | U2OS PGC1a acetylation, AlphaScreen anti-acetyl-lysine; with virally co-expressed GCN5 acetyltransferase | inhibition, % at 15.6 µM | 350,000 compounds, 0.17% hits | AID 651687;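 active = every replicate shows inhibition of at least 40%; inconclusive = mean inhibition at least 40% but some replicate below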;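 note: 0% = neutral control wells and 100% = positive control wells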
ERAP1 inh: blocks human ERAP1 aminopeptidase activity. AID 652197. inhibition, % at 10.7 µM. 340,000 compounds, 0.15% hits. recombinant ERAP1, Leu-AMC fluorescence, 60 min;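 active = mean replicate inhibition of at least 30%, or all replicates individually reaching that 30% level; inactive = mean below 30% and not every replicate reaching it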;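 note: 0% = neutral control wells and 100% = L-leucinethiol positive control wells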
Target sequence (Q9NZ08 whole entry, looked up): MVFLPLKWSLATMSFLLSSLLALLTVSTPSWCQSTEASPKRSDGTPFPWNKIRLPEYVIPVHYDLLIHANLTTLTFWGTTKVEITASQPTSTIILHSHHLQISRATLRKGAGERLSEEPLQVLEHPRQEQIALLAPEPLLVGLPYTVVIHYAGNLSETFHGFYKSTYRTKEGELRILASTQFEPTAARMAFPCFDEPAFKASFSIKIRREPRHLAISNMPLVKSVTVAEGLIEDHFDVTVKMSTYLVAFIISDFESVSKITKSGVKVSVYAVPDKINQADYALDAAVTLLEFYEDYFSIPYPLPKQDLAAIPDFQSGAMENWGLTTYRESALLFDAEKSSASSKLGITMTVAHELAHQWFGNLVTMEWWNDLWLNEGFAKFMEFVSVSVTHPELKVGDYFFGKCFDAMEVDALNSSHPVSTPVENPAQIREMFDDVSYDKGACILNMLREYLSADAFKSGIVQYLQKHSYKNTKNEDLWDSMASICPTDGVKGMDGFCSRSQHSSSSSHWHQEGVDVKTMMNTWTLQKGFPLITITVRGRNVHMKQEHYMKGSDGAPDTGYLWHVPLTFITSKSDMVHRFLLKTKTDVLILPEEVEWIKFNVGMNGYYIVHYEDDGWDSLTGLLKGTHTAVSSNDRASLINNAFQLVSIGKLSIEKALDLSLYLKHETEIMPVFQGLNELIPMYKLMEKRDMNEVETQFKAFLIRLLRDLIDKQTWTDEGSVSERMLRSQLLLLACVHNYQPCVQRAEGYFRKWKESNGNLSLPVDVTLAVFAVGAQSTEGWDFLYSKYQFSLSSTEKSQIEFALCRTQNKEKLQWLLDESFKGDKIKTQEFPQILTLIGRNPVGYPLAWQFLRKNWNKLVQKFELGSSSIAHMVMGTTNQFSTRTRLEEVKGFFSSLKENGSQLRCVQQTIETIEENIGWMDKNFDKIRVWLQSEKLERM
rRNA inh HTS: inhibits bacterial ribosomal RNA function over humanized ribosomes. E. coli WT GFP vs humanized-ribosome RFP mutants, fluorescence, 24 h; stronger effect = lower value; DMSO median 0, no signal -100. GFP signal change (wild-type ribosome), % (concentration not given with the values). 350,000 compounds, 1.6% hits;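 active = significant combined selectivity score with lowered wild-type GFP, culture density cut under 30%, mutant RFP and density less affected; inactive = any of these conditions unmet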
Cneo AK release: Cryptococcus neoformans lysis via adenylate kinase release; 360,000 compounds, 0.2% hits; lysis activity, % at 15 µM; C. neoformans lysis, adenylate kinase release luminescence, 4 h; normalised: neutral wells 0, clomiphene wells 100;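 active = mean lysis activity across replicates of at least 80%, whatever share of replicates individually reach that level; inactive = mean lysis activity below 80%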
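Material: C. neoformans cells | Amount: Yeast cell density of 5 × 10^6 cells/mL | Medium: Fresh YPD growth medium | Dosing: Single dose | Times: Static 4 h at 37 °C with compound, 1 h detection | Detection: AK luminescence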
FGF22 binding: shifts melting point of recombinant human FGF22 | AID 651658 | 340,000 compounds, 1.5% hits | activity (Tm shift, normalised), % at 9.99 µM | recombinant FGF22 thermal shift, SYPRO orange fluorescence; percent of sucrose octasulfate shift, DMSO zero | Q9HCT0;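 active = mean Tm shift, scaled 0 neutral to 100 positive control, at about 1.3% or above, every replicate too, limit read from the data; inconclusive = no clear call, values can overlap the other calls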
Env fusion inh: HIV envelope-mediated fusion inhibition; 360,000 compounds, 1.1% hits; HeLa-JRFL Env/CEM21 cell fusion, luciferase; inhibition, % at 12.3 µM;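 active = mean replicate inhibition score of at least 50 and every replicate individually at or above 50; inconclusive = only one of the two criteria met; inactive = mean below 50 and not all replicates reaching 50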;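 note: 0% = plate neutral controls and 100% = maraviroc near 300 nM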
The depositor's hits bear a star; ? = inconclusive; / = not tested or not shown; [ ] = another dose, or the depositor's remark.

SMILES	PGC1a acetyl inh	ERAP1 inh	rRNA inh HTS	Cneo AK release	FGF22 binding	Env fusion inh
O=C(Nc1ccc(Oc2cccc(C(F)(F)F)c2)nc1)c1cccs1	/	/	-44*	2	/	20
O=C(C[C@H]1C=C[C@@H](NC(=O)Nc2cccc(F)c2)[C@H](CO)O1)NCC1CC1	6	0	0	1	0	-6[16.7 µM]
COC(=O)c1c(NC(=O)Cc2ccccc2)sc(C)c1C	/	0	-2	10	/	/
Cc1cc(N2CCN(C)CC2)nc2ccc(NC(=S)NCc3cccs3)cc12	-3	2	-23*	1	0	8
CC1CCCN1CC#CC(O)(c1ccccc1)c1ccccc1 (stereo unspecified)	6	/	/	1	0	5
Cc1nn(-c2ccccc2)c(N)c1Sc1ccccc1[N+](=O)[O-]	/	1	-37*	/	0	10
COc1cccc(/C=N/NC(=O)c2cc(-c3cccn3C)n[nH]2)c1	/	3	-24*	-1	/	-41
O=C(/C=C/c1ccc(OCc2cccc(Cl)c2)cc1)N1CCOCC1	-1	1	-39	/	0	4
CCCn1c(SCC(=O)N2CCCCC2)nnc1-c1ccccn1	/	-1	13	/	44*	9
O=S(=O)(N[C@@H]1CC[C@@H](CCn2cc(Cc3ccccc3)nn2)O[C@H]1CO)c1ccccc1F	-2	3	-5	1	1	/
CC(=O)Nc1sc(N/N=C/c2ccc(N(C)C)cc2)nc1-c1ccc(C)cc1	-1	0	-33*	-2	0	-3
O=C1C(=O)N(CCN2CCOCC2)C(c2ccc(Cl)c(Cl)c2)/C1=C(/O)c1ccc2c(c1)OCO2 (stereo unspecified)	-1	2	-1	2	0	63*
COc1ccccc1NC(=O)NC1CCCc2ccccc21 (stereo unspecified)	/	3	4	-2	0	5
COCC#Cc1ccc2c(c1)O[C@H](CN(C)S(=O)(=O)c1ccc(OC)cc1)[C@@H](C)CN([C@H](C)CO)S2(=O)=O	-12	-2	-4	1	0	/
COc1ccccc1C(O)c1ncc(-c2cccc3ccccc23)[nH]1 (stereo unspecified)	-5	1	-8	-2	43*	23
CCC(C)Sc1ccc([C@@H]2[C@H]3C(=O)N(CC)C(=O)[C@H]3[C@]3(C(=O)OC)CCCN23)cc1OC (stereo partly specified)	26	0	-4	0	0	-2
Fc1ccc(-n2cc(-c3ccccc3)c3c(N4CCOCC4)ncnc32)cc1	3	-2	-24*	/	0	39
COC(=O)c1cccc(-n2nnnc2SCC(=O)Nc2cc(C)on2)c1	-9	/	/	-6	/	/
CCC(=O)Oc1ccc(C(=O)Nc2ccccc2C(=O)NCC(C)C)cc1	/	9	-7	/	0	-5
O=c1c(O)cccc2cc(O)c(O)c(O)c12	11	4	-6	-2	0	56*
CC(=O)Nc1ccc(NC(=O)CSc2nnc(-c3ccco3)o2)cc1	-5	-4	8	-1	44*	-12
C/C=C/c1ccc2c(c1)O[C@H](CN(C)C(=O)NC1CCCCC1)[C@H](C)CN([C@@H](C)CO)S2(=O)=O	-6	-2	-3	7	0	56*[16.7 µM]
Cc1ccc(-c2c[n+](CC(=O)c3cccs3)c3n2CCC3)cc1	10	-4	-44*	/	0	-12
Cc1ccc(C)c(NC(=O)Cn2cnc3c(oc4ccccc43)c2=O)c1	/	3	18	0	45*	4
CN(C)S(=O)(=O)c1ccc2c(c1)nc(CCC(=O)O)n2C	0	0	23	0	/	1
SMILES	PGC1a acetyl inh	ERAP1 inh	rRNA inh HTS	Cneo AK release	FGF22 binding	Env fusion inh
C[C@@H]1CN([C@H](C)CO)S(=O)(=O)c2ccc(-c3ccccc3)cc2O[C@H]1CN(C)Cc1ccccc1	7	/	-2	/	/	55*[16.7 µM]
CC(CSc1nc2ccccc2s1)Cn1c(N2CCCC2)nc2c1c(=O)[nH]c(=O)n2C (stereo unspecified)	-32	/	/	-1	/	/
Cn1ccnc1SCC(=O)c1ccc(Cl)cc1	-3	0	-32*	2	0	-14
O=[N+]([O-])c1ccc(C2=Nn3cnnc3SC2)cc1	13	4	8	0	0	0
CC(NCCC1(Cc2ccccc2Cl)CCOC(C)(C)C1)c1cccs1 (stereo unspecified)	-2	0	-39*	1	0	8
Cc1ccc(-n2c(SCC(=O)N3CCCc4ccccc43)nnc2-c2cccnc2)c(C)c1	-5	2	9	/	43*	39
Cc1ccccc1Cn1c(C)c(C(=O)NCc2ccc(Cl)c(Cl)c2)sc1=O	/	/	0	0	0	-30
CCOc1ccc(S(=O)(=O)NCc2ccncc2)cc1	-3	/	/	-4	/	85*
COc1cccc(NC(=O)C(=O)N/N=C/c2cc(C)n(-c3ccc(Cl)c(Cl)c3)c2C)c1	-3	2	-18*	-1	0	/
CCc1nc2sccc2c(=O)[nH]1	12	-3	0	3	44*	2
COCc1ccc(-c2c(-c3ccsc3)oc(=O)c3cc(OC)c(OC)cc23)cc1	/	0	10	11	0	-57
CCc1ccccc1NC(=O)C1CCN(C(=O)c2cccs2)CC1	/	-4	2	3	0	-11
Cc1cc[n+](C(C)C(=O)c2ccc(-c3ccccc3)cc2)cc1 (stereo unspecified)	1	-4	-26	/	0	10

Bioassay records as filed in PubChem BioAssay.
